Experimental data from different studies.
Each line is one published result; the experiments were not run side by side. ≈ marks a conversion by molar mass, not a printed value.
Organism: Candida albicans
Observed: microbial growth

SMILES	test	test system	conditions	quantity	result
CN(C)c1ccc(-c2c(C(N)=S)c(N)n(N)c(=O)c2C#N)cc1	well diffusion	ATCC10231	500 µg/mL	inhibition zone	17 mm
Nc1ccccc1OC(=O)C=Cc1ccc(O)c(O)c1	broth dilution	SC5314	–	MIC	8 µg/mL (≈ 29.5 µM)
Cc1nn(-c2ccccc2)c2c1C(c1ccc([N+](=O)[O-])cc1)N(C(=O)c1ccncc1)N2 (centres unmarked)	–	MTCC183	–	MIC	> 100 µg/mL
CC1CCC(C(C)C)C(OC(=O)C=Cc2ccc(O)c(O)c2)C1 (centres unmarked)	broth dilution	SC5314	–	MIC	8 µg/mL (≈ 25.1 µM)
N#Cc1c(-c2ccc(OCc3ccccc3)cc2)c(C(N)=S)c(N)n(N)c1=O	well diffusion	ATCC10231	500 µg/mL	inhibition zone	10 mm
Cc1nn(-c2ccccc2)c2c1C(c1ccc(N(C)C)cc1)N(C(=O)c1ccncc1)N2 (centres unmarked)	–	MTCC183	–	MIC	32 µg/mL (≈ 75.4 µM)
OC(Cn1cncn1)(Cn1cncn1)c1ccc(F)cc1F	broth dilution	SC5314	–	MIC	0.25 µg/mL (≈ 0.816 µM)
O=C1C(Br)=C(Br)C(=O)c2ccccc21	broth dilution	ATCC60193	24 h	MIC	3.12 µg/mL (≈ 9.89 µM)
O=C(C=Cc1ccc(O)c(O)c1)OCCc1ccccc1	broth dilution	SC5314	–	MIC	8 µg/mL (≈ 28.1 µM)
Cc1nn(-c2ccccc2)c2c1C(c1c[nH]c3ccccc13)N(C(=O)c1ccncc1)N2 (centres unmarked)	–	MTCC183	–	MIC	32 µg/mL (≈ 76.1 µM)
Cc1c(C(N)=O)c(N)n(N)c(=O)c1C#N	well diffusion	ATCC10231	500 µg/mL	inhibition zone	12 mm
COC1=CC(=O)c2ccccc2C1=O	broth dilution	ATCC60193	24 h	MIC	25 µg/mL (≈ 133 µM)
COc1cc(Cc2cnc(N)nc2N)cc(OC)c1OC	broth dilution	SC5314	–	MIC	64 µg/mL (≈ 220 µM)
N#Cc1c(-c2ccc(OCc3ccccc3)cc2)c(C(N)=O)c(N)n(N)c1=O	well diffusion	ATCC10231	500 µg/mL	inhibition zone	10 mm
Cc1nn(-c2ccccc2)c2c1C(c1ccc(O)cc1)N(C(=O)c1ccncc1)N2 (centres unmarked)	–	MTCC183	–	MIC	64 µg/mL (≈ 161 µM)
CC(=O)Oc1ccc(-c2c(C(N)=O)c(N)n(N)c(=O)c2C#N)cc1	well diffusion	ATCC10231	500 µg/mL	inhibition zone	12 mm
Clc1ccccc1C(c1ccccc1)(c1ccccc1)n1ccnc1	–	MTCC183	–	MIC	0.5 µg/mL (≈ 1.45 µM)
